Measurements from ChEMBL document CHEMBL2375314, “Mitochondrial-targeted protective properties of isolated diterpenoids from sideritis spp. in response to the deleterious changes induced by H2O2” (J Nat Prod, 2013).
Calls of active or inactive are those of the source. The calls are words filed in the database; no cut-off is given here.

How the values were obtained:
PC-12 [1] = assay: Neuroprotective activity in rat PC12 cells assessed as inhibition of H2O2-induced caspase-3 activity at 5 to 10 uM incubated for 24 hrs prior to H2O2 challenge measured after 30 mins by fluorometric analysis in presence of Ac-DEVD-AMC; type: functional, cell-based
Procedure, shortened: (§1)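 Cells held 24 h with 5 or 10 μM, H2O2 then applied for 30 min in challenge arms (0.1 mM PC12, 1 mM U373-MG). Total cell extract (20 μg) incubated with Ac-DEVD-AMC (20 μM) for 1 h at 37 °C. Released AMC read at ex 360/em 460 nm. Expressed as % of control; mean ± SD, n = 9.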

[2] = Neurotoxicity in human U373MG cells assessed as change in mitochondrial calcium level at 5 uM after 24 hrs by Rhod-2 staining-based fluorocytometric analysis (reference value: 1 +/- 0.03 nM); type: toxicity, cell-based; conditions: u-373mg atcc
Procedure, shortened: (§2)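 24 h exposure at 5 or 10 μM, optionally followed by 30 min H2O2 (0.1 mM PC12, 1 mM U373-MG). Cells loaded with Rhod-2/AM in Krebs normal-calcium medium for 40 min at 37 °C in the dark, then 30 min for ester hydrolysis. Fluorescence at ex 552/em 581 nm for 4 min, then 15 min after A23187 (5 μM). Ratio of post-ionophore maximum to basal, relative to control; mean ± SD, n = 9.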

PC-12 [3] = assay: Neurotoxicity in rat PC12 cells assessed as change in mitochondrial calcium level at 10 uM after 24 hrs by Rhod-2 staining-based fluorocytometric analysis (reference value: 1 +/- 0.02 nM); type: toxicity, cell-based; conditions: pc-12, 24 h; procedure, shortened: as §2
[4] = Neurotoxicity in human U373MG cells assessed as effect on cellular ATP level at 5 to 10 uM after 24 hrs by HPLC analysis; type: toxicity, cell-based; conditions: u-373mg atcc
Procedure, shortened: (§3)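 After 24 h at 5 or 10 μM, with or without H2O2 for 30 min (0.1 mM PC12; 1 mM U373-MG), cells extracted in 0.6 M HClO4/25 mM EDTA and neutralized with KOH/Tris. Reversed-phase C18 HPLC, isocratic 100 mM KH2PO4 (pH 6.5)/1% methanol at 1 mL/min, UV at 254 nm. Quantified against an ATP standard curve (0.25–5 μM), normalized to protein, as % of control; mean ± SD, n = 9.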

PC-12 [5] = assay: Neurotoxicity in rat PC12 cells assessed as change in cytosolic calcium level at 10 uM after 24 hrs by indo-1/AM staining-based fluorocytometric analysis (reference value: 51.3 +/- 11.3 nM); type: toxicity, cell-based; conditions: pc-12, 24 h
U373 MG [6] = assay: Neuroprotective activity in human U373MG cells assessed as decrease in H2O2-induced cytosolic calcium level at 5 uM incubated for 24 hrs prior to H2O2 challenge measured after 30 mins by indo-1/AM staining-based fluorocytometric analysis (reference value: 482.7 +/- 14.5 nM); type: functional, U-373MG ATCC
[7] = Neurotoxicity in human U373MG cells assessed as change in mitochondrial calcium level at 10 uM after 24 hrs by Rhod-2 staining-based fluorocytometric analysis (reference value: 1 +/- 0.03 nM); type: toxicity, cell-based; conditions: u-373mg atcc; procedure, shortened: as §2
[8] = Neurotoxicity in human U373MG cells assessed as change in mitochondrial membrane potential at 5 to 10 uM after 24 hrs by TMRM staining-based fluorocytometric analysis relative to control; type: toxicity, cell-based; conditions: u-373mg atcc
Procedure, shortened: (§4)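 Cells given 5 or 10 μM for 24 h, then H2O2 for 30 min (0.1 mM PC12, 1 mM U373-MG) where challenged. Loaded in Krebs medium with 150 nM TMRM; fluorescence at ex 549/em 573 nm read for 45 min at 37 °C. FCCP (6 μM) plus oligomycin (0.25 μg/mL) then added for maximal depolarization and read 15 min. Value from maximal minus basal fluorescence, as % of control; mean ± SD, n = 9.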

PC-12 [9] = assay: Neurotoxicity in rat PC12 cells assessed as effect on cellular ATP level at 5 to 10 uM after 24 hrs by HPLC analysis; type: toxicity, cell-based; conditions: pc-12, 24 h; procedure, shortened: as §3
[10] = Neurotoxicity in human U373MG cells assessed as change in cytosolic calcium level at 10 uM after 24 hrs by indo-1/AM staining-based fluorocytometric analysis (reference value: 91.1 +/- 12.5 nM); type: toxicity, cell-based; conditions: u-373mg atcc
U373 MG [11] = assay: Neuroprotective activity in human U373MG cells assessed as protection against H2O2-induced reduction in mitochondrial membrane potential at 5 to 10 uM incubated for 24 hrs prior to H2O2 challenge measured after 30 mins by TMRM staining-based fluorocytometric analysis relative to control; type: functional, cell-based; conditions: U-373MG ATCC; procedure, shortened: as §4
U373 MG [12] = assay: Neuroprotective activity in human U373MG cells assessed as inhibition of H2O2-induced caspase-3 activity at 5 to 10 uM incubated for 24 hrs prior to H2O2 challenge measured after 30 mins by fluorometric analysis in presence of Ac-DEVD-AMC; type: functional, cell-based; conditions: U-373MG ATCC; procedure, shortened: as §1
PC-12 [13] = assay: Neurotoxicity in rat PC12 cells assessed as change in mitochondrial calcium level at 5 uM after 24 hrs by Rhod-2 staining-based fluorocytometric analysis (reference value: 1 +/- 0.02 nM); type: toxicity, cell-based; conditions: pc-12, 24 h; procedure, shortened: as §2
PC-12 [14] = assay: Neuroprotective activity in rat PC12 cells assessed as decrease in H2O2-induced cytosolic calcium level at 5 uM incubated for 24 hrs prior to H2O2 challenge measured after 30 mins by indo-1/AM staining-based fluorocytometric analysis (reference value: 395.9 +/- 15.9 nM); type: functional
U373 MG [15] = assay: Neuroprotective activity in human U373MG cells assessed as decrease in H2O2-induced cytosolic calcium level at 10 uM incubated for 24 hrs prior to H2O2 challenge measured after 30 mins by indo-1/AM staining-based fluorocytometric analysis (reference value: 482.7 +/- 14.5 nM); type: functional, U-373MG ATCC
PC-12 [16] = assay: Neuroprotective activity in rat PC12 cells assessed as decrease in H2O2-induced cytosolic calcium level at 10 uM incubated for 24 hrs prior to H2O2 challenge measured after 30 mins by indo-1/AM staining-based fluorocytometric analysis (reference value: 395.9 +/- 15.9 nM); type: functional
[17] = Neurotoxicity in human U373MG cells assessed as caspase-3 activation at 5 to 10 uM after 24 hrs by fluorometric analysis in presence of Ac-DEVD-AMC; type: toxicity, cell-based; conditions: u-373mg atcc; procedure, shortened: as §1
U373 MG [18] = assay: Neuroprotective activity in human U373MG cells assessed as protection against H2O2-induced reduction in cellular ATP level at 5 to 10 uM incubated for 24 hrs prior to H2O2 challenge measured after 30 mins by HPLC analysis; type: functional, cell-based; conditions: U-373MG ATCC; procedure, shortened: as §3
PC-12 [19] = assay: Neuroprotective activity in rat PC12 cells assessed as reduction of H2O2-induced mitochondrial calcium level at 5 uM incubated for 24 hrs prior to H2O2 challenge measured after 30 mins by Rhod-2 staining-based fluorocytometric analysis (reference value: 1.7 +/- 0.01 nM); type: functional; procedure, shortened: as §2
U373 MG [20] = assay: Neuroprotective activity in human U373MG cells assessed as reduction of H2O2-induced mitochondrial calcium level at 5 uM incubated for 24 hrs prior to H2O2 challenge measured after 30 mins by Rhod-2 staining-based fluorocytometric analysis (reference value: 1.5 +/- 0.02 nM); type: functional, U-373MG ATCC; procedure, shortened: as §2
PC-12 [21] = assay: Neuroprotective activity in rat PC12 cells assessed as protection against H2O2-induced reduction in cellular ATP level at 5 to 10 uM incubated for 24 hrs prior to H2O2 challenge measured after 30 mins by HPLC analysis; type: functional, cell-based; procedure, shortened: as §3
PC-12 [22] = assay: Neuroprotective activity in rat PC12 cells assessed as reduction of H2O2-induced mitochondrial calcium level at 10 uM incubated for 24 hrs prior to H2O2 challenge measured after 30 mins by Rhod-2 staining-based fluorocytometric analysis (reference value: 1.7 +/- 0.01 nM); type: functional; procedure, shortened: as §2
PC-12 [23] = assay: Neurotoxicity in rat PC12 cells assessed as change in cytosolic calcium level at 5 uM after 24 hrs by indo-1/AM staining-based fluorocytometric analysis (reference value: 51.3 +/- 11.3 nM); type: toxicity, cell-based; conditions: pc-12, 24 h
U373 MG [24] = assay: Neuroprotective activity in human U373MG cells assessed as reduction of H2O2-induced mitochondrial calcium level at 10 uM incubated for 24 hrs prior to H2O2 challenge measured after 30 mins by Rhod-2 staining-based fluorocytometric analysis (reference value: 1.5 +/- 0.02 nM); type: functional, U-373MG ATCC; procedure, shortened: as §2
PC-12 [25] = assay: Neuroprotective activity in rat PC12 cells assessed as protection against H2O2-induced reduction in mitochondrial membrane potential at 5 to 10 uM incubated for 24 hrs prior to H2O2 challenge measured after 30 mins by TMRM staining-based fluorocytometric analysis relative to control; type: functional, cell-based; procedure, shortened: as §4
[26] = Neurotoxicity in human U373MG cells assessed as change in cytosolic calcium level at 5 uM after 24 hrs by indo-1/AM staining-based fluorocytometric analysis (reference value: 91.1 +/- 12.5 nM); type: toxicity, cell-based; conditions: u-373mg atcc
PC-12 [27] = assay: Neurotoxicity in rat PC12 cells assessed as caspase-3 activation at 5 to 10 uM after 24 hrs by fluorometric analysis in presence of Ac-DEVD-AMC; type: toxicity, cell-based; conditions: pc-12, 24 h; procedure, shortened: as §1
PC-12 [28] = assay: Neurotoxicity in rat PC12 cells assessed as change in mitochondrial membrane potential at 5 to 10 uM after 24 hrs by TMRM staining-based fluorocytometric analysis relative to control; type: toxicity, cell-based; conditions: pc-12, 24 h; procedure, shortened: as §4

SMILES: C=CC(=C)CC[C@H]1[C@]2(C)CCC[C@](C)(CO)[C@H]2[C@H](O)C[C@]1(C)O [ANDALUSOL]
- Activity (PC-12 [1]): Active
- Activity [2]: 0.97 nM
- Activity (PC-12 [3]): 1.09 nM
- Activity [4]: Non-toxic
- Activity (PC-12 [5]): 56.8 nM
- Activity (U373 MG [6]): 189.6 nM
- Activity [7]: 0.99 nM
- Activity [8]: Non-toxic
- Activity (PC-12 [9]): Non-toxic
- Activity [10]: 98 nM
- Activity (U373 MG [11]): Active
- Activity (U373 MG [12]): Active
- Activity (PC-12 [13]): 1.05 nM
- Activity (PC-12 [14]): 185.8 nM
- Activity (U373 MG [15]): 166.2 nM
- Activity (PC-12 [16]): 174.8 nM
- Activity [17]: Non-toxic
- Activity (U373 MG [18]): Active
- Activity (PC-12 [19]): 1.3 nM
- Activity (U373 MG [20]): 1.15 nM
- Activity (PC-12 [21]): Active
- Activity (PC-12 [22]): 1.2 nM
- Activity (PC-12 [23]): 56.5 nM
- Activity (U373 MG [24]): 1.09 nM
- Activity (PC-12 [25]): Active
- Activity [26]: 92.2 nM
- Activity (PC-12 [27]): Non-toxic
- Activity (PC-12 [28]): Non-toxic

SMILES: CC1(C)CCC[C@]2(C)[C@@H]1C[C@H](O)[C@@]13C=C[C@@](CO)(C1)[C@H](O)C[C@@H]23 [CONCHITRIOL]
- Activity (PC-12 [1]): Active
- Activity [2]: 0.99 nM
- Activity (PC-12 [3]): 1.05 nM
- Activity [4]: Non-toxic
- Activity (PC-12 [5]): 60.6 nM
- Activity (U373 MG [6]): 479.6 nM
- Activity [7]: 0.97 nM
- Activity [8]: Non-toxic
- Activity (PC-12 [9]): Non-toxic
- Activity [10]: 98 nM
- Activity (PC-12 [13]): 1.08 nM
- Activity (PC-12 [14]): 188.8 nM
- Activity (U373 MG [15]): 430.9 nM
- Activity (PC-12 [16]): 192.6 nM
- Activity [17]: Non-toxic
- Activity (PC-12 [19]): 1.4 nM
- Activity (U373 MG [20]): 1.48 nM
- Activity (PC-12 [21]): Active
- Activity (PC-12 [22]): 1.3 nM
- Activity (PC-12 [23]): 53.5 nM
- Activity (U373 MG [24]): 1.45 nM
- Activity (PC-12 [25]): Active
- Activity [26]: 93.2 nM
- Activity (PC-12 [27]): Non-toxic
- Activity (PC-12 [28]): Non-toxic

SMILES: CC1(C)CCC[C@H]2C1=CC[C@H]1C[C@@](C)([C@@H](O)CO)C[C@@H](O)[C@@]12C [LAGASCATRIOL]
- Activity (PC-12 [1]): Active
- Activity [2]: 1.02 nM
- Activity (PC-12 [3]): 0.98 nM
- Activity [4]: Non-toxic
- Activity (PC-12 [5]): 51.4 nM
- Activity (U373 MG [6]): 222.5 nM
- Activity [7]: 1.05 nM
- Activity [8]: Non-toxic
- Activity (PC-12 [9]): Non-toxic
- Activity [10]: 98.1 nM
- Activity (U373 MG [11]): Active
- Activity (U373 MG [12]): Active
- Activity (PC-12 [13]): 0.9 nM
- Activity (PC-12 [14]): 202.5 nM
- Activity (U373 MG [15]): 208.5 nM
- Activity (PC-12 [16]): 187.7 nM
- Activity [17]: Non-toxic
- Activity (U373 MG [18]): Active
- Activity (PC-12 [19]): 1.4 nM
- Activity (U373 MG [20]): 1.22 nM
- Activity (PC-12 [21]): Active
- Activity (PC-12 [22]): 1.5 nM
- Activity (PC-12 [23]): 63.5 nM
- Activity (U373 MG [24]): 1.17 nM
- Activity (PC-12 [25]): Active
- Activity [26]: 102.1 nM
- Activity (PC-12 [27]): Non-toxic
- Activity (PC-12 [28]): Non-toxic
